Test results: ChEMBL document CHEMBL4024713, “Novel aryl piperazines for alleviation of 'andropause' associated prostatic disorders and depression” (Eur J Med Chem, 2017)
Active and inactive are the calls of the source. The calls are words filed in the database; no cut-off is given here.

How the values were obtained:
Mus musculus [1] = experiment: Toxicity in Swiss albino mouse assessed as effect on locomotor activity at 20 mg/kg, po measured at 5 mins interval for 90 mins by open field test; assay type: organism-based; details: in vivo
Summary of the method: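 Male Swiss albino mice in an activity chamber, infrared beam-break counting over 24 intervals of 5 min (120 min). Oral dosing after the 6th interval; six animals per group.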

[2] = AUClast in Sprague-Dawley rat serum at 10 mg/kg, iv administered as single dose by LC-MS/MS analysis; assay type: ADME, organism-based; design: dose 10 mg/kg, route intravenous, time 0 - last
Summary of the method: (§1)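 Male Sprague Dawley rats (250 ± 25 g), fasted overnight (12-16 h), n = 3 per time point; single 10 mg/kg dose orally by feeding needle, or iv from DMSO solution. Serum, prostate and hypothalamus collected up to 48 h post oral dose; hypothalamus from three rats pooled. LC-MS/MS (MRM, phenacetin internal standard), linear 5-400 ng/mL; noncompartmental and compartmental analysis.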

Hypothalamus [3] = experiment: Clearance in Sprague-Dawley rat hypothalamus at 10 mg/kg, po administered as single dose by LC-MS/MS analysis; assay type: ADME, organism-based; details: in vivo; summary of the method: as §1
[4] = Half life in Sprague-Dawley rat hypothalamus at 10 mg/kg, po administered as single dose by LC-MS/MS analysis; assay type: ADME, organism-based; summary of the method: as §1
PC-3 = experiment: Cytotoxicity against human PC3 cells after 24 hrs by MTT assay; assay type: functional, cell-based; details: PC-3, 24 h
Rattus norvegicus [5] = experiment: Toxicity in citral-induced prostatic hyperplasia Sprague-Dawley rat model assessed as effect on testis weight at 10 mg/kg, po administered once daily coadministered with citral for 21 days measured 24 hrs last post dose; assay type: organism-based; details: in vivo
Mus musculus [6] = experiment: Toxicity in Swiss albino mouse assessed as latency time to fall at 20 mg/kg, po measured at 1 hr interval for 4 hrs by rotarod test; assay type: organism-based; details: in vivo
Summary of the method: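 Mice trained on the rotarod (5 to 10 rpm), 2 min trials, 3 per day for two days. On day 3, tested before oral dosing and at 1, 2, 3 and 4 h after, recording latency to fall.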

[7] = Volume of distribution at steady state in Sprague-Dawley rat serum at 10 mg/kg, iv administered as single dose by LC-MS/MS analysis; assay type: ADME, organism-based; details: read-out: Vdss; summary of the method: as §1
Rattus norvegicus [8] = experiment: Toxicity in citral-induced prostatic hyperplasia Sprague-Dawley rat model assessed as effect on seminal vesicle weight at 10 mg/kg, po administered once daily coadministered with citral for 21 days measured 24 hrs last post dose; assay type: organism-based; details: in vivo
Rattus norvegicus [9] = experiment: Anti-androgenic activity in citral-induced prostatic hyperplasia Sprague-Dawley rat model assessed increase in distinction between stromal and acinar compartments at 10 mg/kg, po administered once daily coadministered with citral for 21 days measured 24 hrs last post dose by hematoxyline and eosin stainig based light microscopic analysis; assay type: functional, organism-based
Summary of the method: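 Adult male Sprague-Dawley rats (250-280 g, n = 5), citral 100 mg/kg orally once daily for 28 days. From day 8, compound or flutamide at 10 mg/kg orally once daily for the remaining 21 days. Prostate weight is expressed relative to the citral group (100%). Prostates fixed in 10% formalin; 5 μ sections stained with H&E, examined by light microscopy.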

[10] = Clearance in Sprague-Dawley rat serum at 10 mg/kg, iv administered as single dose by LC-MS/MS analysis; assay type: ADME, organism-based; summary of the method: as §1
[11] = AUClast in Sprague-Dawley rat prostate at 10 mg/kg, po administered as single dose by LC-MS/MS analysis; assay type: ADME, organism-based, Prostate gland; details: in vivo; summary of the method: as §1
[12] = Cmax in Sprague-Dawley rat hypothalamus at 10 mg/kg, po administered as single dose by LC-MS/MS analysis; assay type: ADME, organism-based; design: dose 10 mg/kg, route oral; summary of the method: as §1
Mus musculus [13] = experiment: Anti-depressant like activity in Swiss albino mouse assessed as reduction in immobility time at 20 mg/kg, po measured for 5 mins by tail suspension test; assay type: functional, organism-based
Summary of the method: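 Male Swiss albino mice dosed orally in 1% gum acacia; imipramine as standard. Each mouse suspended by the tail with tape to a horizontal bar 60 cm above the table. Immobility (no limb or body movement other than respiration) recorded for 5 min after 1 min acclimatization; N = 5.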

Hypothalamus [14] = experiment: AUClast in Sprague-Dawley rat hypothalamus at 10 mg/kg, po administered as single dose by LC-MS/MS analysis; assay type: ADME, organism-based; details: in vivo; summary of the method: as §1
Mus musculus [15] = experiment: Anti-depressant like activity in Swiss albino mouse assessed as reduction in immobility time at 20 mg/kg, po administered 60 mins prior to test measured for 5 mins by forced swim test relative to control; assay type: functional; design: scale not given: the % may be the effect or the level left
Summary of the method: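 Male Swiss albino mice (20-25 g); compound 20 mg/kg, imipramine 60 mg/kg or fluoxetine 20 mg/kg given orally in 1% gum acacia (10 mL/kg). After 60 min: 15 min pre-swim in a water cylinder (10 cm depth, 25 ± 1 °C), then retest at 24 h. Immobility recorded for 5 min after 1 min acclimatization; N = 7-9, mean ± SEM, unpaired t-test.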

[16] = target: T1, Androgen receptor (Homo sapiens) (UniProt P10275); experiment: Antagonist activity at AR (unknown origin) expressed in African green monkey COS7 cells at 7.5 uM after 24 hrs by dual luciferase reporter gene assay; assay type: cell-based
T1 sequence (whole entry): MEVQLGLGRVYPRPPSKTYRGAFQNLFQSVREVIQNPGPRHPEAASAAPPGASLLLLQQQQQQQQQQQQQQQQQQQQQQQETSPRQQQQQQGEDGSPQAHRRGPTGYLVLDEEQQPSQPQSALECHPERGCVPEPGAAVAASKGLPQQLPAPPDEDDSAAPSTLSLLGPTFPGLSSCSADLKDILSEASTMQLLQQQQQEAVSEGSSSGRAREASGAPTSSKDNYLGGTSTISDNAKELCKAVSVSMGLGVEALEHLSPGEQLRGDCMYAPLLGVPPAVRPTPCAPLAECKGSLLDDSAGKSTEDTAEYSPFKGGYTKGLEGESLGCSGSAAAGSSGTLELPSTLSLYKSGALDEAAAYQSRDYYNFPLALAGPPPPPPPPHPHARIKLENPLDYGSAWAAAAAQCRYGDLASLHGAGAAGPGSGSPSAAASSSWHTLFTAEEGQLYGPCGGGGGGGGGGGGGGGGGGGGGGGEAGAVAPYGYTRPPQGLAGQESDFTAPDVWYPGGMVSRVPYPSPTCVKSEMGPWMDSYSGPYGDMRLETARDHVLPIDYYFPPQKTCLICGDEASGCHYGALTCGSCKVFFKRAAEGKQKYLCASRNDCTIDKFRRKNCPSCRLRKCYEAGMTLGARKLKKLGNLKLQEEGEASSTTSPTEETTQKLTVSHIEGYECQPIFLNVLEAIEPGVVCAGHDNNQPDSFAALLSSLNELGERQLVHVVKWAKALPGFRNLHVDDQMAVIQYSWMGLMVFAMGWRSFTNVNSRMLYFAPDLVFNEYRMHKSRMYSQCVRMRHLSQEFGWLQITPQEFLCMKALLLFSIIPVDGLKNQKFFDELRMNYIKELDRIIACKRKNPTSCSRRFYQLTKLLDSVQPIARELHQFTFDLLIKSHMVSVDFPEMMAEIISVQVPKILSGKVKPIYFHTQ
Summary of the method: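 Cos7 cells (AR-negative) transiently transfected for 8 h with pARE-E1B-LUC reporter plus pCR3.1.AR expression vector. Then in complete medium, treated with compound at 7.5 μM for 24 h; bicalutamide 3 μM as positive control. Luciferase normalized to pRL-SV40 internal control, expressed as RLU relative to control = 100%.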

Serum = experiment: Volume of distribution at steady state in Sprague-Dawley rat serum at 10 mg/kg, po administered as single dose by LC-MS/MS analysis; assay type: ADME, organism-based; details: in vivo; summary of the method: as §1

**Q.** What does the source list for `c1ccc(N2CCN(CCCN3CCN(c4ccccn4)CC3)CC2)nc1`?
**A.** Activity (Mus musculus [1]): Non-Toxic; AUC(0-t) [2]: 2500 ng·h/mL; CL (Hypothalamus [3]): 0.8 g/h/kg; half-life [4]: 5.37 days; EC50 (PC-3): > 80 µM; Activity (Rattus norvegicus [5]): Non-Toxic; Time (Mus musculus [6]): 120 s; Vd [7]: 28.3 L/kg; Activity (Rattus norvegicus [8]): Non-Toxic; Activity (Rattus norvegicus [9]): Active; clearance [10]: 68.3 mL/min/kg; AUClast [11]: 10.7 µg·h/g; Cmax [12]: 461 ng/g; Activity (Mus musculus [13]): Active; AUClast (Hypothalamus [14]): 4.2 µg·h/g; Activity (Mus musculus [15]): 69.4%; Activity [16]: Active; Vdss (Serum): 23.7 L/kg
